# From PubChem BioAssay
# OPRM1-OPRD1 inv – inverse agonists of human mu-delta opioid receptor heterodimerization | cell-based MOR-DOR heterodimer luminescence, inverse agonism | inhibition, % at 9.3 µM | actives 0.21% (n = 340,000); in the data active means inhibition above about 22%, passing the limit was not always enough;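 further: 0% = cells with DMSO and 100% = wells without cells with DMSO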
# Target sequence (P35372 whole entry, looked up): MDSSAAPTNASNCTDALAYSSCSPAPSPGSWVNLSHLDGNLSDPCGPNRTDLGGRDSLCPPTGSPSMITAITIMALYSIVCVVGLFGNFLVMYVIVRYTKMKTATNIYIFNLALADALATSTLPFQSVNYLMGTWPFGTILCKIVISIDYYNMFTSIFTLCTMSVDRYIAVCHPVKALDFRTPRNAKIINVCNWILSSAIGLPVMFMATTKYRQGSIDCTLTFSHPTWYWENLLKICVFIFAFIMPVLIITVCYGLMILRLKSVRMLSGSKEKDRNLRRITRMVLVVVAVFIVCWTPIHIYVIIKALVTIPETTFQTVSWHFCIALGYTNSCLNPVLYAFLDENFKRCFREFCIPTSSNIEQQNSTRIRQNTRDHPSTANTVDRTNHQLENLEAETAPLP
# Target sequence (P41143 whole entry, looked up): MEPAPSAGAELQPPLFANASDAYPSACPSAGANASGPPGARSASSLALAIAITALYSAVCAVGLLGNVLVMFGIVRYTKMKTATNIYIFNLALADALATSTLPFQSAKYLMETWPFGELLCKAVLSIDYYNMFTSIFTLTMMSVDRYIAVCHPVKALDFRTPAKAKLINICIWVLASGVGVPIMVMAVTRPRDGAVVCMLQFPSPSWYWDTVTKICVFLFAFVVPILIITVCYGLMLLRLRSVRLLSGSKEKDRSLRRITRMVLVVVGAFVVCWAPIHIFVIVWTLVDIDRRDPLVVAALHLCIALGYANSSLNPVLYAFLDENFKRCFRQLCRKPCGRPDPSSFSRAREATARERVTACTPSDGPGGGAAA
# OPRM1-OPRD1 ag – OPRM1-OPRD1 heterodimerization agonism; cells, luminescence; activation, % at 9.3 µM; actives 0.3% (n = 340,000); AID 504326; in the data active means activation above about 18%;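 further: 0% = vehicle-treated cells and 100% = reference agonist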
# HTR5A inv ag – counter-screen for OPRM1-OPRD1 inverse agonists: human HTR5A inverse agonism; AID 504634; inhibition, % at 9.3 µM; actives 0.083% (n = 340,000); HTR5A cell line, luminescence; P47898; in the data active means inhibition mostly above about 23%, no sharp cut-off; inactive means mostly below about 18%;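 further: 0% = cells with DMSO and 100% = no-cell wells with DMSO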
# Arr AP2 block – inhibitors of human beta-arrestin and AP2 interaction; actives 0.31% (n = 340,000); FITC-arrestin peptide / GST-AP2 beads, flow cytometry; AP2 beta2 appendage carries R879A mutation; inhibition, % at 10 µM;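 active means inhibition above a set limit, near 3 SD of compounds lacking own fluorescence, cut at about 54% in these data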;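 further: plate controls were DMSO wells for no effect and 5 µM unlabelled arrestin peptide for full effect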
#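 System: GST-AP2 R879A bound to glutathione beads, E. coli-expressed. Also added: 50 nM FITC-arrestin peptide. Schedule: compound with beads 12 min RT, then probe 1 h RT. Signal: bead flow cytometry, FITC channel. Read-out basis: percent response.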
# DAGLB inh – blocks human DAGLB lipase activity; Q8NCG7; actives 0.059% (n = 340,000); HEK293T DAGLB membrane lysate, EnzChek fluorogenic substrate; inhibition, % at 5.17 µM; AID 504411; in the data active means inhibition above about 34%;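 further: 0% = enzyme with vehicle and 100% = wells lacking enzyme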
# HTR5A ag – counter-screen for OPRM1-OPRD1 agonists: human HTR5A agonism; P47898; HTR5A agonist assay, luminescence, cell-based; activation, % at 9.3 µM; actives 0.61% (n = 340,000); AID 504692; in the data active means activation mostly above about 9.5%, no sharp cut-off; inactive means mostly below about 7.6%;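 further: 0% = cells with vehicle only and 100% = reference agonist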
# OPRM1-D1 inv cf – confirmation of human OPRM1-OPRD1 heterodimerization inverse agonists; inhibition, % at 9.3 µM; actives 20% (n = 580); cells expressing OPRM1/OPRD1 heterodimer, luminescence; shares compounds with OPRM1-OPRD1 inv; AID 504900; in the data active means inhibition above about 32%;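 further: 0% = cells with DMSO and 100% = wells lacking cells with DMSO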
# HTR5A inv count – counter-screen for OPRM1-OPRD1 inverse agonists: human HTR5A inverse agonism; HTR5A-expressing cells, luminescence; shares compounds with OPRM1-OPRD1 inv; 580 tested, under 10 active; inhibition, % at 9.3 µM; call rule not given here;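 further: 0% = cells with DMSO and 100% = no-cell wells with DMSO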
# * hit, by the source's call; i = inactive; x = no result given. Hits are enriched below; roughly 1.4% of the tested compounds scored in any of these assays.
SMILES,OPRM1-OPRD1 inv,OPRM1-OPRD1 ag,HTR5A inv ag,Arr AP2 block,DAGLB inh,HTR5A ag,OPRM1-D1 inv cf,HTR5A inv count
COc1ccc(C(=O)NCc2nnc(SCC(=O)Nc3cc(OC)ccc3OC)o2)cc1,14,-3,-9,-14,-1,-3,x,x
O=C(CCC(=O)c1cccs1)OCC(=O)c1ccc(F)cc1,14,-3,15,0,-3,-4,x,x
COc1ccc(C(=O)N(C)[C@H]2C[C@H]3c4[nH]c5ccccc5c4CCN3C(=O)[C@H]2CO)cc1,x,x,x,x,0,x,x,x
Cc1cccc(C(=O)N/C(=C\c2ccco2)C(=O)N2CCCCCC2)c1,11,-2,12,-21,0,-5,x,x
C[C@H](CO)N1C[C@H](C)[C@H](CN(C)S(=O)(=O)c2ccc(Cl)cc2)OCc2ccccc2-c2c(n(C)c3ccccc23)C1=O,x,x,x,x,-5,x,x,x
CC(=O)CCC(=O)OCC(=O)c1ccc(C(F)(F)F)cc1,45*,-9,4,5,-1,5,-1,13
CCN(c1ccc(OC)cc1)S(=O)(=O)N1CCCC(C(=O)NCc2ccc(OC(C)C)cc2)C1 (stereo unspecified),x,x,x,x,-4,x,x,x
CN(c1ccccc1)S(=O)(=O)c1ccc(C(=O)N2CCN(c3ccccc3)CC2)cc1,x,x,x,x,0,x,x,x
CCN(CC)S(=O)(=O)c1ccc(N/N=C(\C)c2ccc3c(c2)OCO3)c([N+](=O)[O-])c1,6,-1,-22,6,-2,2,x,x
Cc1cc(C(=O)OCC(=O)c2ccc(Cl)c([N+](=O)[O-])c2)c2cccc(C)c2n1,34*,-7,3,-10,-1,-2,-40,-9
CC(=O)Nc1ccc(NC(=O)CCC(=O)OCC(=O)c2cccc([N+](=O)[O-])c2)cc1,71*,-11,30,21,-1,-12,-12,-18
COc1ccc(Cl)cc1C=CC=Nc1ccccc1O,-33,8,-3,1,1,1,x,x
COc1cc(/C=N/Nc2ccc(F)cc2F)cc(OC)c1O,32*,-6,13,8,1,-4,-12,1
O=C(CC1(O)C(=O)N(Cc2ccccc2)c2ccccc21)c1ccncc1 (stereo unspecified),40*,-8,22,-91,-2,-9,-152,-117
COc1ccc(C(=O)Cc2nnc(C)s2)c(OC)c1,78*,-12,19,2,0,-6,37*,9
CCCCc1ccc(NC(=O)CC(C)(C)C)cc1,-43,7,-12,-7,-10,4,x,x
C=C(C)CN(CC)C(=O)CSc1ccc(S(=O)(=O)N2CCN(C)CC2)cn1,11,-2,15,-13,0,-11,x,x
Cc1ccc2oc(/N=C(\N)NC(=O)C3CC3)nc2c1,-8,2,-15,2,-1,6,x,x
Cc1c(C)[n+](=O)c(C)c(C)n1[O-],16,-3,2,0,-1,-1,x,x
O=C(C[n+]1cccc(C(=O)Nc2ccccc2)c1)c1ccc([N+](=O)[O-])cc1,-27,5,8,1,2,-3,x,x
COc1ccc(N=Cc2[nH]c3ccccc3c2O)cc1,30*,-4,22,22,-3,1,-70,4
CN(C)S(=O)(=O)c1cccc(COC(=O)c2ccc3c(c2)OCO3)c1,-2,0,22,25,-3,0,x,x
Cc1cc(C)nc(NNS(=O)(=O)c2ccc(F)c(Cl)c2)n1,44*,-8,12,-11,-5,-5,62*,-5
Cc1ccccc1OCCCN1C(=O)C(=O)c2cccc(C)c21,50*,-10,-8,1,12,3,i,-2
COc1cc2ccc(C(=O)O)cc2cc1OC,x,x,x,x,-3,x,x,x
SMILES,OPRM1-OPRD1 inv,OPRM1-OPRD1 ag,HTR5A inv ag,Arr AP2 block,DAGLB inh,HTR5A ag,OPRM1-D1 inv cf,HTR5A inv count
Cc1nc(-n2[nH]c3c(c2=O)CCCC3)[nH]c(=O)c1Cc1ccccc1,37*,-6,28,-8,-8,-6,7,5
O=C(CNS(=O)(=O)c1ccccc1)OCC(=O)c1cccc([N+](=O)[O-])c1,61*,-12,14,-3,2,-8,17,5
COC(=O)c1cccc(NC(=O)c2ccco2)c1,2,0,-17,16,3,6,x,x
Cc1ccc(S(=O)(=O)N2C[C@H]3N(C(=O)OC(C)C)N(C(=O)OC(C)C)C[C@H](OC(=O)Nc4c(C)noc4C)[C@@]3(O)C2)cc1,x,x,x,x,-2,x,x,x
CC(Sc1nnc(C2CC2)n1-c1ccccc1)C(=O)N1CCCC1 (stereo unspecified),7,-1,10,-6,1,4,x,x
O=C(CNC(=O)C1CCCCC1)OCC(=O)c1cccc(Cl)c1,36*,-8,16,2,-2,-6,13,-2
CCN1CCN(C(=O)c2ccc3c(Cl)c4c(nc3c2)CCCC4)CC1,2,0,17,6,2,2,x,x
Cc1cc(C)n2nc(SC(C)C(=O)N3CCOCC3)nc2n1 (stereo unspecified),37*,-6,7,-3,0,1,-16,3
CN1C(=O)/C(=C2/C=Cc3ccccc3N2CCCS(=O)(=O)O)SC1=S,32*,-6,21,5,17,-8,-52,-12
O=C1N=c2ccccc2=C1c1c(O)n(-c2cccc(F)c2)[nH]c1=O,36*,-6,19,33,4,-7,-44,10
O=C1NC(c2ccccc2)=C(c2ccc3ccccc3n2)C(c2ccccc2)N1 (stereo unspecified),-2,0,3,-6,-1,-1,x,x
CC(=O)/C=C1/C(=O)Nc2ccccc21,74*,-14,5,-23,2,-2,71*,2
COc1ccc(C)c(-n2c(=O)n(Cc3ccccc3)c(=O)c3[nH]cnc32)c1,x,x,x,-5,x,x,x,x
O=C(CCC(=O)OCC(=O)c1cccc([N+](=O)[O-])c1)NC1CCCCC1,62*,-12,-19,8,3,-5,-22,10
